Compound activity from PubChem.
YB-1 expr inh: YB-1 expression inhibition; U2OS, qRT-PCR YB-1 vs CDIP delta delta Cp, 16 h; stronger effect = higher value; zero = DMSO, each unit about twofold; delta delta Cp (YB-1 minus CDIP) (test concentration not listed); hit rate 0.37% among 30,000;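 active = delta delta Cp rounded down to an integer at or above 3, about 3 SD of DMSO wells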;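 note: higher means less YB-1 transcript or more CDIP transcript relative to DMSO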
T cruzi HTS: blocks T. cruzi growth inside host cells. intracellular Trypanosoma cruzi in host cells, plate reader. activity score (inhibition), % at 5.01 µM. hit rate 4.9% among 22,000; in the data active = activity score above about 55%;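 note: parasites and compound incubated about four days before reading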
INS-1E ATP HTS: INS-1E beta cell protection from cytokine death | INS-1E cytokine-induced death, ATP luminescence, 48 h; normalised: neutral wells 0, positive control 100 | protection from cytokine-induced ATP loss, % at 10 µM | hit rate 0.1% among 20,000 | AID 488910;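 active = mean replicate protection from cytokine-induced ATP loss at least 50% and at least 75% of replicates each reaching 50%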
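Material: INS-1E rat cells; Quantity: 8000 cells/well; Buffer or medium: phenol-red-free RPMI with 5% fetal bovine serum; Probe or stimulus: cytokine cocktail of IFN-γ, TNF-α and IL-1β; Compound dosing: single test concentration per compound, delivered by pin transfer; Incubation: 48 h co-treatment, 10 min post-lysis read; Signal: CellTiter-Glo luminescence.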
A number is an active result. The entries come from a sample that favours hits as a whole.

`N#CC(=C1SCCCS1)S(=O)(=O)c1cccs1` gave YB-1 expr inh inactive.
Screening CCOC(=O)c1c[nH]c(=S)[nH]c1=O returned YB-1 expr inh inactive.
Cc1ccc(N2C3=C(C(=O)CC(C)(C)C3)C(c3cccs3)C3=C2CC(C)(C)CC3=O)cc1C was read as YB-1 expr inh inactive.
Screening C[C@H](CO)N1C[C@H](C)[C@@H](CN(C)Cc2ccc(Cl)c(Cl)c2)Oc2c(NC(=O)c3ccc(-c4nccs4)cc3)cccc2C1=O returned YB-1 expr inh inactive, T cruzi HTS 62.2 and INS-1E ATP HTS inactive.
C[C@H](CO)N1C[C@H](C)[C@@H](CN(C)S(=O)(=O)c2ccc(Cl)cc2)Oc2c(NC(=O)c3ccc(-c4nccs4)cc3)cccc2C1=O was read as YB-1 expr inh inactive, T cruzi HTS inactive and INS-1E ATP HTS inactive.
`C[C@H](CO)N1C[C@H](C)[C@H](CN(C)C)Oc2c(NC(=O)c3ccncc3)cccc2C1=O` gave YB-1 expr inh 3.6, T cruzi HTS inactive and INS-1E ATP HTS inactive.
Screening C[C@@H]1CN([C@H](C)CO)C(=O)c2cccc(NC(=O)c3ccc(-c4nccs4)cc3)c2O[C@@H]1CN(C)Cc1ccc(-c2ccccc2)cc1 returned YB-1 expr inh inactive, T cruzi HTS inactive and INS-1E ATP HTS inactive.
Screening C[C@@H]1CN([C@@H](C)CO)C(=O)c2cccc(NC(=O)c3ccc(-c4nccs4)cc3)c2O[C@H]1CN(C)Cc1ccc(C(=O)Nc2ccccc2N)cc1 returned YB-1 expr inh inactive, T cruzi HTS inactive and INS-1E ATP HTS inactive.
C[C@@H]1CN([C@H](C)CO)C(=O)c2cccc(NC(=O)c3ccc(-c4nccs4)cc3)c2O[C@H]1CN(C)Cc1ccc(C(=O)O)cc1 was read as YB-1 expr inh inactive, T cruzi HTS inactive and INS-1E ATP HTS inactive.
Screening C[C@H](CO)N1C[C@H](C)[C@H](CN(C)Cc2ccc(C(F)(F)F)cc2)Oc2ccc(NC(=O)Cc3cn(C)c4ccccc34)cc2CC1=O returned YB-1 expr inh inactive, T cruzi HTS inactive and INS-1E ATP HTS inactive.
O=c1c(=O)n2c(nn1CN1CCOCC1)sc1ccccc12 was read as YB-1 expr inh inactive.
Screening CCOc1ccc(C(=O)NC2CCCCC2)cc1 returned YB-1 expr inh inactive.
CC(C)=CCC[C@H](C)C/C=N/NC(=O)CCCCCC(=O)O was read as YB-1 expr inh inactive, T cruzi HTS inactive and INS-1E ATP HTS inactive.
For C[C@@H]1CN([C@@H](C)CO)C(=O)c2cccc(NC(=O)C3CCCCC3)c2O[C@@H]1CN(C)Cc1ccc(C(=O)Nc2ccccc2N)cc1 the results were YB-1 expr inh inactive, T cruzi HTS 61 and INS-1E ATP HTS inactive.
For CC(C)NC(=O)Nc1cccc2c1O[C@@H](CN(C)Cc1ccc(C(=O)Nc3ccccc3N)cc1)[C@@H](C)CN([C@H](C)CO)C2=O the results were YB-1 expr inh inactive, T cruzi HTS inactive and INS-1E ATP HTS inactive.
C[C@H](CO)N1C[C@H](C)[C@H](CN(C)Cc2ccccc2)Oc2c(NC(=O)c3ccncc3)cccc2C1=O was read as YB-1 expr inh inactive, T cruzi HTS 81 and INS-1E ATP HTS inactive.
For COC(=O)[C@@H](O)[C@H]1[C@@]2(C)C[C@]3(O)C4[C@@H](O[C@]56CC(=O)O[C@@H](c7ccoc7)[C@@]5(C)CCC([C@]46O)[C@]13C)[C@H]2O (stereo partly drawn) the results were YB-1 expr inh inactive.
Screening C[C@@H]1CN([C@H](C)CO)C(=O)c2cccc(NC(=O)c3ccc(-c4nccs4)cc3)c2O[C@@H]1CN(C)Cc1ccc(C(=O)Nc2ccccc2N)cc1 returned YB-1 expr inh inactive, T cruzi HTS 80.7 and INS-1E ATP HTS inconclusive.
C[C@@H]1CN([C@@H](C)CO)C(=O)c2cccc(NC(=O)c3ccc(-c4nccs4)cc3)c2O[C@H]1CN(C)CC1CCCCC1 was read as YB-1 expr inh inactive, T cruzi HTS 64.0 and INS-1E ATP HTS inactive.
For C[C@@H]1CN([C@@H](C)CO)C(=O)Cc2cc(NC(=O)Cc3cn(C)c4ccccc34)ccc2O[C@@H]1CN(C)Cc1ccc(C(F)(F)F)cc1 the results were YB-1 expr inh inactive, T cruzi HTS 63 and INS-1E ATP HTS inactive.
CCCCN(CCCC)c1ccc(/C=N/NC(=O)CCCCCCC(=O)OC)cc1 was read as YB-1 expr inh inactive, T cruzi HTS 58.4 and INS-1E ATP HTS inactive.
`CO[C@@]1(c2ccc3c(c2)OCO3)OC[C@@H]2[C@@H](c3ccc4c(c3)OCO4)OC[C@@]21O` gave YB-1 expr inh inactive.
`C[C@@H]1CN([C@H](C)CO)C(=O)c2cccc(NC(=O)c3nc4ccccc4s3)c2O[C@H]1CN(C)C(=O)Nc1ccc(F)cc1` gave YB-1 expr inh inactive, T cruzi HTS inactive and INS-1E ATP HTS inactive.
For CC(C)NC(=O)Nc1cccc2c1O[C@@H](CN(C)Cc1ccc(C(=O)Nc3ccccc3N)cc1)[C@@H](C)CN([C@@H](C)CO)C2=O the results were YB-1 expr inh inactive, T cruzi HTS inactive and INS-1E ATP HTS inactive.
C[C@H](CO)N1C[C@H](C)[C@H](CN(C)Cc2ccc(Oc3ccccc3)cc2)Oc2c(NC(=O)c3ccncc3)cccc2C1=O was read as YB-1 expr inh inactive, T cruzi HTS 60 and INS-1E ATP HTS inactive.
For C[C@@H]1CN([C@H](C)CO)C(=O)Cc2cc(NC(=O)Cc3cn(C)c4ccccc34)ccc2O[C@@H]1CN(C)S(=O)(=O)c1ccc(Cl)cc1 the results were YB-1 expr inh inactive, T cruzi HTS 67 and INS-1E ATP HTS inactive.
`C[C@@H]1CN([C@@H](C)CO)C(=O)c2cccc(NC(=O)c3nc4ccccc4s3)c2O[C@H]1CN(C)C(=O)Nc1ccc(F)cc1` gave YB-1 expr inh inactive, T cruzi HTS inactive and INS-1E ATP HTS inactive.
For Clc1cc2c(c(C[n+]3ccccc3)c1)OCOC2 the results were YB-1 expr inh inactive.
Screening C[C@@H]1CN([C@@H](C)CO)C(=O)c2cc(NC(=O)CCCCCC(=O)Nc3ccccc3N)ccc2O[C@@H]1CN(C)Cc1ccc2c(c1)OCO2 returned YB-1 expr inh inactive, T cruzi HTS inactive and INS-1E ATP HTS inactive.
Screening C[C@H]1CN([C@@H](C)CO)C(=O)Cc2cc(NC(=O)Cc3cn(C)c4ccccc34)ccc2O[C@H]1CN(C)Cc1ccc(Cl)c(Cl)c1 returned YB-1 expr inh inactive, T cruzi HTS 60 and INS-1E ATP HTS inactive.
`C[C@H](CO)N1C[C@H](C)[C@H](CN(C)C(=O)Nc2ccc(C(F)(F)F)cc2)Oc2c(NC(=O)c3ccc(-c4nccs4)cc3)cccc2C1=O` gave YB-1 expr inh inactive, T cruzi HTS inconclusive and INS-1E ATP HTS inactive.
C[C@H]1CN([C@@H](C)CO)C(=O)Cc2cc(NC(=O)Cc3cn(C)c4ccccc34)ccc2O[C@H]1CN(C)S(=O)(=O)c1ccc(Cl)cc1 was read as YB-1 expr inh inactive, T cruzi HTS inactive and INS-1E ATP HTS inactive.
